Reference: ChEMBL document CHEMBL4265908, “Structure-activity and structure-property relationships of novel Nrf2 activators with a 1,2,4-oxadiazole core and their therapeutic effects on acetaminophen (APAP)-induced acute liver injury” (Eur J Med Chem, 2018)
Values after ≈ are worked out from the molar mass of the structure shown. Active and inactive are the calls of the source. No cut-off for these calls is given here.

How the values were obtained:
[1] = target: T1, Nuclear factor erythroid 2-related factor 2 (Homo sapiens) (UniProt Q16236); experiment: Activation of Nrf2 in human HepG2-ARE-C8 cells assessed as induction of ARE-mediated luciferase activity at 80 uM after 24 hrs by luciferase reporter gene assay relative to control; format: cell-based
T1 sequence (whole entry): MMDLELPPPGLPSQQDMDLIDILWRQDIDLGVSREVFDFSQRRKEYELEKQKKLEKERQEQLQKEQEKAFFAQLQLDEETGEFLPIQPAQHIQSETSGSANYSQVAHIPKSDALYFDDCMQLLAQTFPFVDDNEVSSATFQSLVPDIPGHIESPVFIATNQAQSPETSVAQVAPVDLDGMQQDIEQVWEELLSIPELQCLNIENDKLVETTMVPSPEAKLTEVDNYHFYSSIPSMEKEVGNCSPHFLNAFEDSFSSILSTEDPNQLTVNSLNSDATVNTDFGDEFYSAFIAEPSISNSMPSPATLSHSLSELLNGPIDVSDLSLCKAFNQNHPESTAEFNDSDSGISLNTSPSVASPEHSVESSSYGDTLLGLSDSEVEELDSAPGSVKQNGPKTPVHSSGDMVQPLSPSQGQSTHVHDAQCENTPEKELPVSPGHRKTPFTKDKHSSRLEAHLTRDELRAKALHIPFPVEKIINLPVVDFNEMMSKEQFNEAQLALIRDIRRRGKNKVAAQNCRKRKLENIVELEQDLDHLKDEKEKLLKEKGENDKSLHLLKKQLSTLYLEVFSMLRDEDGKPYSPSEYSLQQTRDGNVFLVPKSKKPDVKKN
Summary of the method: (§1)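 HepG2-ARE-C8 cells stably carrying ARE-luciferase, grown in DMEM with 10% FBS at 37 °C and 5% CO2. Seeded at 5 × 10^4 cells/well, left overnight, then given compound diluted from a 10 mM DMSO stock for 24 h. Cells lysed and luciferase read as RLU. Inductivity = (RLUtest − RLUblank)/(RLUcontrol − RLUblank), with DMSO as control. Mean ± SEM of three experiments.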

[2] = target: T1, Nuclear factor erythroid 2-related factor 2 (Homo sapiens); experiment: Activation of Nrf2 in human HepG2-ARE-C8 cells assessed as induction of ARE-mediated luciferase activity at 0.01 uM after 24 hrs by luciferase reporter gene assay relative to control; format: cell-based; summary of the method: as §1
[3] = target: T1, Nuclear factor erythroid 2-related factor 2 (Homo sapiens); experiment: Activation of Nrf2 in human HepG2-ARE-C8 cells assessed as induction of ARE-mediated luciferase activity at 40 uM after 24 hrs by luciferase reporter gene assay relative to control; format: cell-based; summary of the method: as §1
[4] = target: T1, Nuclear factor erythroid 2-related factor 2 (Homo sapiens); experiment: Activation of Nrf2 in human HepG2-ARE-C8 cells assessed as induction of ARE-mediated luciferase activity at 1 uM after 24 hrs by luciferase reporter gene assay relative to control; format: cell-based; summary of the method: as §1
[5] = tested on: HepG2; experiment: Cytotoxicity against human HepG2 cells at 80 uM after 24 hrs by MTT assay; format: cell-based; settings: hepg2, 24 h
[6] = target: T1, Nuclear factor erythroid 2-related factor 2 (Homo sapiens); experiment: Activation of Nrf2 in human HepG2-ARE-C8 cells assessed as induction of ARE-mediated luciferase activity at 20 uM after 24 hrs by luciferase reporter gene assay relative to control; format: cell-based; summary of the method: as §1
[7] = Intrinsic aqueous solubility of the compound by potentiometric titration method; format: physicochemical
Summary of the method: (§2)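 Intrinsic aqueous solubility and logD at pH 7.4 determined by Avdeef-Bucher potentiometric titration on a pION Gemini Profiler.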

[8] = target: T1, Nuclear factor erythroid 2-related factor 2 (Homo sapiens); experiment: Activation of Nrf2 in human HepG2-ARE-C8 cells assessed as induction of ARE-mediated luciferase activity at 0.1 uM after 24 hrs by luciferase reporter gene assay relative to control; format: cell-based; summary of the method: as §1
[9] = Lipophilicity, log D of the compound at pH 7.4 by potentiometric titration method; format: physicochemical; settings: buffer; summary of the method: as §2
[10] = target: T1, Nuclear factor erythroid 2-related factor 2 (Homo sapiens); experiment: Activation of Nrf2 in human HepG2-ARE-C8 cells assessed as induction of ARE-mediated luciferase activity at 0.02 uM after 24 hrs by luciferase reporter gene assay relative to control; format: cell-based
[11] = target: T1, Nuclear factor erythroid 2-related factor 2 (Homo sapiens); experiment: Activation of Nrf2 in human HepG2-ARE-C8 cells assessed as induction of ARE-mediated luciferase activity at 2 uM after 24 hrs by luciferase reporter gene assay relative to control; format: cell-based
[12] = tested on: L02; experiment: Cytotoxicity against human LO2 cells up to 160 uM after 24 hrs by MTT assay; format: cell-based; settings: l02, 24 h
Summary of the method: (§3)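 LO2 cells plated for 12 h, then treated for 24 h with 0, 0.2, 2, 20, 40, 80 or 160 μM compound diluted in medium from a DMSO stock. MTT (5 mg/mL stock) added for 4 h, formazan dissolved in DMSO, A570 read. Viability computed from OD relative to DMSO control and blank. Mean ± SD of three experiments.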

[13] = tested on: L02; experiment: Hepatoprotective activity against APAP-induced cell injury in human LO2 cells assessed as increase in cell viability at 20 uM pretreated for 24 hrs followed by APAP treatment measured after 24 hrs by MTT assay; format: functional
Summary of the method: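 LO2 cells plated for 12 h and pretreated for 24 h with 5, 10 or 20 μM compound. One arm was first transfected with 50 nM Nrf2 siRNA before receiving 20 μM compound. Medium then replaced with medium containing 8 mM APAP for 24 h. Viability by MTT at A570. Mean ± SD of three experiments.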

[14] = target: T1, Nuclear factor erythroid 2-related factor 2 (Homo sapiens); experiment: Activation of Nrf2 in human HepG2-ARE-C8 cells assessed as induction of ARE-mediated luciferase activity at 0.2 uM after 24 hrs by luciferase reporter gene assay relative to control; format: cell-based
[15] = tested on: L02; experiment: Cytotoxicity against human LO2 cells at 160 uM after 24 hrs by MTT assay; format: cell-based; settings: l02, 24 h; summary of the method: as §3

Compound	Activity [1]	Activity [2]	Activity [3]	Activity [4]	Activity [5]	Activity [6]	solubility [7] [µM]	Activity [8]	logD [9]	Activity [10]	Activity [11]	Activity [12]	Activity [13]	Activity [14]	Activity [15]
COc1cccc(-c2noc(-c3ccc(F)c(F)c3)n2)c1	16.4	1.63	15.2	5.35	Non-Toxic	14.2	86 (≈ 24.8 µg/mL)	1.87	3.91						
Cc1ccc(-c2noc(-c3ccc(F)c(F)c3)n2)cc1	10.2	0.67	6.62	1.85	Non-Toxic	2.51	35 (≈ 9.53 µg/mL)	1.22	4.16						
CC(C)(C)c1cc(O)ccc1O [E319]	5.27		2.14			1.41				1.18	1.24	<= 7%	Active	1.25	
Fc1ccc(-c2nc(-c3ccc4nc[nH]c4c3)no2)cc1		1.57			Non-Toxic										<= 20%
Fc1ccc(-c2nc(-c3ccc4nc[nH]c4c3)no2)cc1F	49.9	1.46	42.6	12.3	Non-Toxic	24	99 (≈ 29.5 µg/mL)	6.21	3.3						<= 20%
Fc1ccc(-c2nc(-c3ccc(Br)cc3)no2)cc1F	18.2	2.68	12.2	4.49	Non-Toxic	8.65	77 (≈ 26 µg/mL)	3.78	3.91						
CN(C)C=O		0.82	2.97	1.1		1.65		1					Active		
Fc1ccc(-c2nc(-c3ccc(-c4ccccc4)cc3)no2)cc1F	14.7	1.15	10.8	6.75	Non-Toxic	8.54	16 (≈ 5.35 µg/mL)	1.25	4.75						
Cc1ccnc(-c2noc(-c3ccc(F)c(F)c3)n2)c1	10.6	0.63	9.76	2.04	Non-Toxic	8.96	220 (≈ 60.1 µg/mL)	1.06	2.65						
Cc1cccc(-c2noc(-c3ccc(F)c(F)c3)n2)n1	5.68	1.16	4.46	2.65	Non-Toxic	3.96	200 (≈ 54.6 µg/mL)	1.08	2.86						
